Source: ChEMBL document CHEMBL1123227, “Tricyclic epines. Novel (E)- and (Z)-11H-dibenz[b,e]azepines as potential central nervous system agents. Variation of the basic side chain” (1986)

Tests used:
Type in all cases: functional
Mus musculus [1] = species on record: Mus musculus; assay: Anticholinergic activity in mice.
How it was run: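 Groups of 10 female NMRI mice received a lethal dose of physostigmine (0.825 mg/kg sc). Test substances were given orally 30 min before the physostigmine.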

Mus musculus [2] = species on record: Mus musculus; assay: Sedative activity in mice
Mus musculus [3] = species on record: Mus musculus; assay: Sedative activity relative with respect to clozapine.
Mus musculus [4] = species on record: Mus musculus; assay: Anticholinergic activity relative with respect to clozapine.
Oryctolagus cuniculus = species on record: Oryctolagus cuniculus; assay: Compound was tested for the muscle-relaxing activity in rabbits
How it was run: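 Muscle electrical activity during contraction was recorded and pulses were counted. A 5 s extension was repeated every 1 min. Once pulse counts were constant (control value), the substance was given iv, and post-dose pulses were related to that value. Four to six animals were used per dose. ED50 was the dose halving muscle activity from the initial value.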

Rattus norvegicus [5] = species on record: Rattus norvegicus; assay: Compound was tested or the anti-tryptamine activity in rats
How it was run: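 Rats were challenged with tryptamine hydrochloride (16 mg/kg iv), with test substances given ip 30 min beforehand. Activity was scored as absence of clonic front paw movements over a 5 min observation after tryptamine. ED50 was the dose preventing the symptom in half the animals, determined by Probit analysis.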

Rattus norvegicus [6] = species on record: Rattus norvegicus; assay: Compound was tested or the anti-tryptamine activity in rats relative with respect to clozapine.
How it was run: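 Rats dosed ip 30 min before tryptamine hydrochloride 16 mg/kg iv. Effect means front paw clonic movements absent over 5 min observation after tryptamine. ED50 is the dose preventing the symptom in half the animals (Probit analysis); relative activity referenced to clozapine.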

Row | Compound | ED50 (Mus musculus [1]) | ED50 (Mus musculus [2]) | Relative activity (Mus musculus [3]) | Relative activity (Mus musculus [4]) | ED50 (Oryctolagus cuniculus) | ED50 (Rattus norvegicus [5]) | Relative activity (Rattus norvegicus [6])
1 | CCN1CCCC1CNC1=Nc2ccccc2/C(=C/C#N)c2ccccc21 (stereo not drawn) | > 100 mg/kg | 17.2 mg/kg | 0.28 | <0.14 | – | – | –
2 | CCN1CCN(C2=Nc3ccccc3C(=CC#N)c3ccccc32)CC1 | – | – | – | – | ~0.32 mg/kg | 6.6 mg/kg | 0.76
3 | N#C/C=C1/c2ccccc2N=C(NCCN2CCOCC2)c2ccccc21 | > 100 mg/kg | 8.12 mg/kg | 0.58 | <0.14 | – | – | –
4 | N#C/C=C1/c2ccccc2N=C(N2CCC(O)CC2)c2ccccc21 | > 100 mg/kg | > 46.4 mg/kg | <0.1 | <0.14 | – | – | –
5 | CN1CCCC(COC2=Nc3ccccc3/C(=C/C#N)c3ccccc32)C1 (stereo not drawn) | 5.92 mg/kg | > 46.4 mg/kg | <0.1 | 2.38 | – | – | –
6 | N#C/C=C1/c2ccccc2N=C(NCCN2CCCC2)c2ccccc21 | > 100 mg/kg | 4.96 mg/kg | 0.96 | <0.14 | – | – | –
7 | CN(C)CCN(C)C1=Nc2ccccc2/C(=C/C#N)c2ccccc21 | ~31.6 mg/kg | ~14.7 mg/kg | 0.32 | 0.45 | – | – | –
8 | CC1CN(C)CCN1C1=Nc2ccccc2/C(=C/C#N)c2ccccc21 (stereo not drawn) | ~21.5 mg/kg | ~21.5 mg/kg | 0.22 | 0.66 | – | – | –
9 | Cc1ccc2c(c1)/C(=C/C#N)c1ccccc1C(N1CCN(C)CC1)=N2 | – | – | – | – | ~0.1 mg/kg | ~21 mg/kg | 0.23
10 | CN1CCC(N(C)C2=Nc3ccccc3/C(=C/C#N)c3ccccc32)CC1 | ~31.6 mg/kg | 13.4 mg/kg | 0.35 | 0.45 | – | – | –
11 | N#C/C=C1/c2ccccc2N=C(N2CCNCC2)c2ccccc21 | 21.3 mg/kg | 30.6 mg/kg | 0.15 | 0.66 | – | – | –
12 | CN1CCCCC1COC1=Nc2ccccc2/C(=C/C#N)c2ccccc21 (stereo not drawn) | ~68.1 mg/kg | 43.6 mg/kg | 0.11 | 0.21 | – | – | –
13 | CCN1CCN(C2=Nc3ccccc3/C(=C\C#N)c3ccccc32)CC1 | – | – | – | – | – | > 100 mg/kg | <0.05
14 | CN1CCCC(CNC2=Nc3ccccc3/C(=C/C#N)c3ccccc32)C1 (stereo not drawn) | ~46.4 mg/kg | > 100 mg/kg | <0.04 | 0.3 | – | – | –
15 | Cc1ccc2c(c1)N=C(N1CCN(CCN3CCOC3=O)CC1)c1ccccc1/C2=C\C#N | > 46.4 mg/kg | 9.56 mg/kg | 0.5 | <0.3 | – | – | –
16 | CN1CCC(OC2=Nc3ccccc3/C(=C/C#N)c3ccccc32)CC1 | > 21.5 mg/kg | > 21.5 mg/kg | <0.22 | <0.66 | – | – | –
17 | C[N+]1([O-])CCN(C2=Nc3ccccc3C(=CC#N)c3ccccc32)CC1 | 15.9 mg/kg | – | 0.33 | 0.89 | – | – | –
18 | N#C/C=C1/c2ccccc2N=C(N2CCN(CCN3CCOC3=O)CC2)c2ccccc21 | 51 mg/kg | 39.4 mg/kg | 0.12 | 0.28 | – | – | –
19 | CC1CCN(C2=Nc3ccccc3/C(=C/C#N)c3ccccc32)CC1 | > 46.4 mg/kg | ~68.1 mg/kg | 0.07 | <0.3 | – | – | –
20 | CN(C)CCNC1=Nc2ccccc2/C(=C/C#N)c2ccccc21 | > 100 mg/kg | 15.5 mg/kg | 0.31 | <0.14 | – | – | –
21 | C[N+]1([O-])CCCC(COC2=Nc3ccccc3/C(=C/C#N)c3ccccc32)C1 (stereo not drawn) | > 100 mg/kg | > 100 mg/kg | <0.04 | <0.14 | – | – | –

Row | Compound | ED50 (Mus musculus [1]) | ED50 (Mus musculus [2]) | Relative activity (Mus musculus [3]) | Relative activity (Mus musculus [4]) | ED50 (Oryctolagus cuniculus) | ED50 (Rattus norvegicus [5]) | Relative activity (Rattus norvegicus [6])
22 | N#C/C=C1/c2ccccc2N=C(N2CC[N+]([O-])(CCO)CC2)c2ccccc21 | 39 mg/kg | 10.3 mg/kg | 0.46 | 0.36 | – | – | –
23 | CCN(CC)CCNC1=Nc2ccccc2/C(=C/C#N)c2ccccc21 | > 100 mg/kg | 5.72 mg/kg | 0.83 | <0.14 | – | – | –
24 | N#C/C=C1/c2ccccc2N=C(NCCN)c2ccccc21 | > 100 mg/kg | > 100 mg/kg | <0.04 | <0.14 | – | – | –
25 | CN1CCN(CCNC2=Nc3ccccc3/C(=C/C#N)c3ccccc32)CC1 | > 100 mg/kg | 27.7 mg/kg | 0.17 | <0.14 | – | – | –
26 | CN1CCCN(C2=Nc3ccccc3/C(=C/C#N)c3ccccc32)CC1 | 5.49 mg/kg | > 21.5 mg/kg | <0.22 | 2.57 | – | – | –
27 | N#C/C=C1/c2ccccc2N=C(N2CCOC(CO)C2)c2ccccc21 (stereo not drawn) | ~46.4 mg/kg | > 46.4 mg/kg | <0.1 | 0.3 | – | – | –
28 | N#C/C=C1/c2ccccc2N=C(N2CCN(CCO)CC2)c2ccccc21 | ~68.1 mg/kg | 14.6 mg/kg | 0.32 | 0.21 | – | – | –
29 | C[N+]1([O-])CCN(C2=Nc3ccccc3/C(=C/C#N)c3ccccc32)CC1 | ~100 mg/kg | – | 0.26 | 0.14 | – | – | –
30 | CC1CN(C2=Nc3ccccc3/C(=C/C#N)c3ccccc32)CCN1C (stereo not drawn) | 7.68 mg/kg | 8.08 mg/kg | 0.59 | 1.84 | – | – | –
31 | CN(C)CCCNC1=Nc2ccccc2/C(=C/C#N)c2ccccc21 | > 46.4 mg/kg | > 46.4 mg/kg | <0.1 | <0.3 | – | – | –
32 | Cc1ccc2c(c1)N=C(N1CC[N+](C)([O-])CC1)c1ccccc1/C2=C/C#N | 31 mg/kg | 2.66 mg/kg | 1.78 | 0.45 | – | – | –
33 | N#C/C=C1/c2ccccc2N=C(N2CCC(O)(c3ccccc3)CC2)c2ccccc21 | > 100 mg/kg | > 46.4 mg/kg | <0.1 | <0.14 | – | – | –
34 | C[N+]1([O-])CCN(C2=Nc3ccccc3/C(=C\C#N)c3ccccc32)CC1 | 8.75 mg/kg | – | 0.04 | 1.61 | – | – | –
35 | CCN1CCN(C2=Nc3ccccc3/C(=C/C#N)c3ccccc32)CC1 | > 21.5 mg/kg | 2.79 mg/kg | 1.7 | <0.66 | – | – | –
36 | CN1CCN(C2=Nc3ccc(Cl)cc3/C(=C/C#N)c3ccccc32)CC1 | 16.1 mg/kg | 25.6 mg/kg | 0.19 | 0.88 | – | – | –
37 | CN(C)CCOC1=Nc2ccccc2/C(=C/C#N)c2ccccc21 | 24.9 mg/kg | 34.8 mg/kg | 0.14 | 0.57 | – | – | –
38 | N#C/C=C1/c2ccccc2N=C(N2CCOCC2)c2ccccc21 | > 100 mg/kg | > 100 mg/kg | < 0.04 | <0.14 | – | – | –
39 | CN(C)CCCOC1=Nc2ccccc2/C(=C/C#N)c2ccccc21 | 24 mg/kg | > 100 mg/kg | <0.04 | 0.59 | – | – | –
40 | N#C/C=C1/c2ccccc2N=C(NCCN2CCCCC2)c2ccccc21 | > 10 mg/kg | – | – | <1.41 | – | – | –
41 | CN1CCN(C2=Nc3ccccc3C(=CC#N)c3ccccc32)CC1 | – | – | – | – | 0.059 mg/kg | 30 mg/kg | 0.17
42 | CN1CCC(NC2=Nc3ccccc3/C(=C/C#N)c3ccccc32)CC1 | ~68.1 mg/kg | > 100 mg/kg | <0.04 | 0.21 | – | – | –
